Only some compounds are listed: those with a hit (about 12% of all), similar ones and a draw of the others.
CHOP inh: blocks CHOP induction under ER stress; CHO-K1 CHOP-promoter luciferase, tunicamycin-induced, 15-18 h; inhibition, % at 10 µM; 220,000 compounds, 3.8% hits; AID 2732;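 active = compounds that reduced the stress-induced luciferase reporter signal by more than about 70% of percent inhibition, limit read from the data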;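 also: 0% = tunicamycin plus vehicle and 100% = wells without tunicamycin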
b-catenin transl: alters nuclear translocation of beta-catenin in HeLa cells. nuclear translocation activity, % at 5 µM. immunofluorescence imaging. AID 1665. 190,000 compounds, 0.3% hits;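 active = nuclear translocation activity above 50% at 5 µM, with a well cell count of 50 or more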;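 also: per-cell ratio of nuclear to cytoplasmic median beta-catenin stain intensity; plate controls were DMSO negative control for no effect and GSK-3 inhibitor IX positive control for full effect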
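System: Human HeLa cells, endogenous beta-catenin | Compound dosing: 5 µM primary, 0.02–20 µM confirmation | Timing: 24 h compound exposure at 37°C, 5% CO2 | Measured by: Fluorescence imaging of beta-catenin antibody stain plus DAPI | Read-out basis: % activation of per-cell nuclear versus cytoplasmic median beta-catenin signal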
Autophagy HCS: autophagy modulation, high-content screen | 190,000 compounds, 0.98% hits | MEF GFP-LC3 puncta imaging; test concentration mostly 10 µM | calls only at 10 µM (by protocol);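 active = percentage of spot-positive cells more than 3 SD above its plate mean, without a fluorescence outlier flag or 80% toxicity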;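 also: spot-positive cell cutoff set from DMSO-treated cells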
Dynein transport: blocks dynein driven cargo transport along microtubules | 3617.4 mouse cells, GR-EGFP nuclear translocation imaging; test concentration mostly 20 µM; stimulated with dexamethasone, 1 µM; hits give low values | z-score, hits read low | 220,000 compounds, 0.47% hits;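 active = plate z-score of nuclear minus cytoplasmic receptor signal below a set negative limit, without overly bright fluorescence or cell loss, cut at about -3.5 in these data, passing the limit was not always enough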;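 also: z-score of nuclear minus cytoplasmic ring GR-EGFP intensity difference per well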
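Buffer or medium: Induction medium lacking tetracycline, stripped serum | Also added: Dexamethasone agonist, 1.0 µM final, for 30 min | Timing: 48 h induction, 1 h compound, 30 min dex at 37 °C | Detection: Formaldehyde fixation, Hoechst nuclear stain, 10x automated fluorescence imaging | Measure: Nuclear versus cytoplasmic GR-EGFP signal, averaged per well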
MT stabilize HCS: microtubule stabilizers in HeLa cells | % tubulin-high responders, % at 10 µM | 200,000 compounds, 0.83% hits | HeLa tubulin immunostaining HCS, 24 h; share of cells brighter than vehicle mean+2SD;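 active = plate Z-score above 3 for both tubulin-high and condensed-nucleus cell shares, with cell loss under 80%, at 10 µM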;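 also: anti alpha tubulin signal scored within the nucleus-defined area of each cell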
Lmaj promast: reduces viability of Leishmania major promastigotes; inhibition, % at 10 µM; resazurin fluorescence viability; AID 1063; 200,000 compounds, 9% hits; in the data active = inhibition above about 50%;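 also: promastigotes grown with compound for 44 hours at 28 °C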
* = called active by the depositor; i = inactive; . = not tested or not shown; + = active, no number.

SMILES	CHOP inh	b-catenin transl	Autophagy HCS	Dynein transport	MT stabilize HCS	Lmaj promast
CCN(CC(=O)NCCc1ccccc1)S(=O)(=O)c1ccc(Br)cc1	41.0	0.7	i	-0.164	3.9	4.7
Cn1c(-c2cc(Cl)ccc2O)nc2c1c(=O)[nH]c(=O)n2Cc1ccccc1	35.5	4.9	i	0.119	4.0	53.8*
O=C1c2ccccc2NC(c2c(Cl)cccc2Cl)N1Cc1ccccc1 (centres undefined)	15.9	-3.1	i	0.491	1.0	55.8*
Cc1cc(COc2ccccc2OCCN2CCN(C)CC2)no1	-3.2	-1.4	i	-1.21	3.7	3.0
Cn1c(CC(=O)Nc2ccc(F)cc2)c(Sc2ccccc2)c2ccccc21	78.6*	-2.9	i	-0.264	3.2	-1.4
CCCCC(=O)c1ccc(O)cc1O	24.2	.	+	-0.489	2.8	-4.3
COc1cc(C2C(C#N)=C(N)OC3=C2C(=O)CC(C)(C)C3)cc([N+](=O)[O-])c1O (centres undefined)	20.7	0.2	.	0.911	.	.
COc1ccc(C2NC(=S)N(c3ccccc3)C(C)=C2C(=O)Nc2ccccc2)cc1 (centres undefined)	13.4	.	i	-0.928	1.7	100.2*
CCn1c(C)nc2cc(C(=O)N/N=C/c3cccc(O)c3O)ccc21	21.6	4.2	i	0.114	1.7	98.3*
O=C(CN1CCCC1)N/N=C/c1ccc(-c2cccc(Cl)c2)o1	-5.5	0.5	i	-0.00723	2.0	100.5*
Cc1ccc(NC(=O)Cc2nc(CSc3nnc(-c4ccc5c(c4)OCO5)o3)cs2)cc1	44.8	-3.0	i	0.306	1.9	87.0*
CCOC(=O)N1CCN(c2ccc3nnnn3n2)CC1	-8.2	0.6	i	0.5	2.0	-5.9
COc1cc(C)c(Cl)cc1S(=O)(=O)n1cnc2ccccc21	49.1	-8.0	i	-0.534	1.3	30.6
O=C(N/N=C/c1ccccn1)c1[nH]c2ccc([N+](=O)[O-])cc2c1-c1ccccc1	32.0	3.0	i	0.742	9.9	98.3*
COc1ccc(/C=N/NC(=O)c2nn(-c3ccccc3)c(=O)c3c(N)scc23)cc1	-30.3	-2.4	i	-0.529	1.9	82.7*
Cc1c(Cl)cccc1NC(=S)N=Nc1c(O)n(CN2CCOCC2)c2ccccc12	87.2*	3.8	i	2.64	3.4	98.1*
Cc1cc(OCc2nc(-c3cccnc3)no2)c(C)cc1Br	86.2*	-0.2	i	0.245	3.7	-1.3
OCCN1CCOCCN(CCO)CCOCC1	18.5	-7.3	i	2.37	4.8	-3.2
O=S(=O)(Nc1nc2ccccc2nc1NCC1CCCO1)c1cccc(Cl)c1 (centres undefined)	9.4	-0.2	.	-0.25	.	.
Clc1ccc(CN2C3=NCCN3c3ccccc32)cc1	71.5*	-5.6	i	-0.809	5.8	38.4
CCOc1ccc(NC(=O)CNc2ccc(C)cc2Cl)cc1	90.8*	.	i	-1.01	1.6	-2.9
COc1cc2nc(Cl)nc(N3CCCCC3)c2cc1OC	3.9	1.5	i	0.553	1.4	8.0
CS(=O)(=O)N1CCN(c2ccc(NC(=O)c3ccc(-c4ccc(Cl)cc4)o3)cc2)CC1	75.2*	.	i	-0.755	1.8	-4.1
CN=C1SC(CC(=O)Nc2ccccc2F)C(=O)N1C (centres undefined)	10.0	0.0	i	-0.2	2.7	-7.2
O=C1CC(N2CCN(C/C=C/c3ccccc3)CC2)C(=O)N1CCc1ccccc1 (centres undefined)	18.6	2.4	i	0.995	6.1	93.2*
SMILES	CHOP inh	b-catenin transl	Autophagy HCS	Dynein transport	MT stabilize HCS	Lmaj promast
CC(C)C[C@H](NC(=O)c1nc[nH]c1C(=O)N1CCN(C(=O)OC(C)(C)C)CC1)C(=O)OCc1ccccc1	50.2	4.4	i	0.236	2.8	37.1
CC(C)C(=O)n1nc(-c2cccnc2)nc1NCc1ccc(F)cc1	19.0	-0.3	i	0.627	3.0	9.3
Clc1cccc(Nc2ncnc3c2cnn3-c2ccccc2)c1	98.8*	-0.3	.	.	.	.
C(=N\n1cnnc1)/c1ccc2c(c1)OCO2	9.1	0.6	i	0.123	4.2	-1.8
CCSc1nnc(NC(=O)CSc2nnc(CNC(=O)c3ccccc3F)o2)s1	-5.5	-5.5	i	1.76	1.6	85.0*
COc1ccc(N2CCN(C(=O)Cn3cnc4c(cnn4-c4ccc(C)cc4)c3=O)CC2)cc1	50.6	-0.2	+	2.58	3.8	-5.4
CC12C(=O)N(c3ccc(OC(=O)c4ccco4)cc3)C(=O)C1C1c3ccccc3C2c2ccccc21 (centres undefined)	10.6	-2.3	i	0.991	2.6	57.8*
O=C(NCC(O)c1ccc([N+](=O)[O-])cc1)c1cccc(S(=O)(=O)N2CCCC2)c1 (centres undefined)	-3.0	-1.3	i	-0.0234	0.8	-2.3
c1ccc(OCCCc2nc(-c3ccncc3)no2)cc1	89.6*	.	i	-0.217	3.9	-2.4
CCCc1c(O)nc(SCC(=O)O)[nH]c1=O	75.9*	0.3	i	-1.15	3.4	-6.4
Cc1cc(N2CCN(C)CC2)nc2ccc(NC(=S)NCCCN3CCc4ccccc4C3)cc12	4.1	-0.7	i	-0.483	1.9	100.4*
c1cncc(-c2nc(NCc3cccs3)c3ccccc3n2)c1	15.8	0.1	i	1.04	2.1	44.3
O=C(CN(Cc1ccccc1)S(=O)(=O)c1ccc(Br)cc1)NCc1ccco1	20.0	.	i	-0.282	1.8	99.9*
COc1ccc(/C=C/C(=O)NC(=S)NNC(=O)c2cccs2)cc1OC	52.8	6.1	.	-0.2	.	.
COc1ccccc1N(C)S(=O)(=O)c1ccc(C(=O)Nc2ccc(N3CCOCC3)cc2)cc1	10.3	-1.2	i	-0.557	3.5	98.9*
CCOC(=O)N1CCN(S(=O)(=O)c2ccc(C(=O)Nc3nc4ccccc4s3)cc2)CC1	25.6	-1.0	i	-0.0991	4.9	0.0
O=C(NCCC1=CCCCC1)C1CCN(C(=O)c2ccc(Br)cc2)CC1	7.7	-0.1	i	-0.515	5.7	-1.0
CCCCNC(=S)Nc1ccc(OC)nc1	-17.7	0.3	i	0.28	2.8	-3.3
Cc1sc2ncn(CC(=O)NCCc3ccccc3)c(=O)c2c1C	-2.8	-2.0	i	-0.679	1.2	-9.6
C=CCn1c(SCC(=O)N2CC(=O)Nc3ccccc32)nc2scc(-c3ccccc3)c2c1=O	44.8	1.2	i	-0.933	5.1	94.4*
Cc1ccc(-c2cc(C(F)F)n3ncc(C(=O)N4CCc5ccccc54)c3n2)cc1	6.2	5.6	+	0.912	11.3*	17.6
CC(OC(=O)c1cccc(N2C(=O)c3ccccc3C2=O)c1)C(=O)Nc1ccc(N(C)C)cc1 (centres undefined)	-3.9	.	i	0.167	5.0	55.7*
CC(NC(=O)C1CC2CCCC(C1)C2=O)c1ccccc1 (centres undefined)	25.2	.	i	1.6	3.0	-1.2
COCCNCCCOc1ccc(Br)cc1Cl	-19.7	-0.5	i	-0.564	2.8	81.2*
O=C(CCn1c(=O)c2sccc2n(CC(=O)OCc2ccccc2)c1=O)NCc1ccccc1	-17.7	-2.6	i	0.254	1.8	-6.4
Cc1ccc(COc2ccsc2C(=O)NN)cc1	6.6	0.8	i	0.169	2.4	3.8

Bioassay records deposited in PubChem BioAssay by several laboratories.
